Screening data (PubChem)
Measles CPE – compounds protecting cells from measles virus cytopathic effect, primary screen, measles RdRp inhibitor project, single point, MLSMR library, absorbance | protection (pct of control), % at 4 µM | Measles virus-infected cells, CPE protection | hit rate 1.5% among 140,000; in the data active = protection mostly above about 24%, no sharp cut-off; inactive = mostly below about 26%
NPY-Y1 antag – NPY-Y1 receptor antagonists, primary screen, cell-based; hit rate 1% among 200,000; inhibition, % at 3.6 µM; Neuropeptide Y receptor type 1 (Homo sapiens), P25929; AID 1040, 2008; HEK293-CNG Y1 cells, membrane potential fluorescence; NPY at EC95, then isoproterenol;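 active = inhibition above the campaign mean inhibition of all tested compounds plus 3 SD, cut at about 20% in these data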;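 note: 0% = DMSO wells given NPY plus isoproterenol and 100% = isoproterenol alone without NPY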
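Material: HEK293 cells with Y1 receptor plus CNG channel; times: compound incubation 1 h at room temperature, readout 45 min post-stimulation; signal: fluorescence, membrane potential probe; read-out basis: fluorescence ratio normalized to % inhibition between controls; benchmarks: full-block control isoproterenol-only wells, zero-block control NPY plus isoproterenol wells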
NPY-Y1 PAM-ag – NPY-Y1 receptor potentiators or agonists, primary screen, cell-based | NPY-Y1 expressing cells, potentiator/agonist activation | activation, % at 3.6 µM | hit rate 0.37% among 220,000 | AID 1304, 2008; in the data active = activation above about 33%, passing the limit was not always enough;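 note: cells stimulated with NPY at EC10 then isoproterenol at EC100; 0% = low agonist plus stimulus and 100% = saturating agonist plus stimulus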
NPY2 pot ag – NPY-Y2 potentiators or agonists, primary screen, cell-based; AID 1359, 2008; hit rate 0.45% among 220,000; cells expressing NPY-Y2, potentiator/agonist read-out; activation, % at 3.6 µM; Neuropeptide Y receptor type 2 (Homo sapiens), P49146; in the data active = activation above about 27%;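 note: cells stimulated with NPY near EC25 plus isoproterenol at EC100; 0% = vehicle plus submaximal agonist and 100% = vehicle plus saturating agonist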
Target sequence (P49146 whole entry, looked up): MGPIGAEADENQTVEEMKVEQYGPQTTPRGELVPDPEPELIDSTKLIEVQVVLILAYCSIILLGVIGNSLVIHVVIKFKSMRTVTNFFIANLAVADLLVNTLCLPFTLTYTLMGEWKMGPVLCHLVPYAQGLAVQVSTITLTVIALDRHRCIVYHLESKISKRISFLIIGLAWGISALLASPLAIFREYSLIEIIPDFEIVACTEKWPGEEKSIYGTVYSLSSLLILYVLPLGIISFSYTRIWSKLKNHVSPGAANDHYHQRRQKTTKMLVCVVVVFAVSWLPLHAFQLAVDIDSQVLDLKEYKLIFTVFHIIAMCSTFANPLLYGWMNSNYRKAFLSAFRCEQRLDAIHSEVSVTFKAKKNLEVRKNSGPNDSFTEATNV
NPY Y2 blocker – NPY-Y2 receptor antagonists, primary screen, cell-based; Neuropeptide Y receptor type 2 (Homo sapiens), P49146; NPY-Y2 expressing cells, antagonist mode; inhibition, % at 2.7 µM; hit rate 0.99% among 140,000; in the data active = inhibition above about 17%;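 note: 0% = vehicle with agonist challenge and 100% = reference antagonist with challenge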
MDM2 E3 inh – MDM2-luciferase reporter signal enhancers, primary screen, MDM2 E3 ligase inhibitor project, cell-based, luminescence, 1536-well; hit rate 0.11% among 210,000; signal enhancement, % at 5 µM; cell-based MDM2 ubiquitination luciferase reporter, 2 h; 0 = plate control, 100 = twice control, blank-subtracted; E3 ubiquitin-protein ligase Mdm2 (Homo sapiens), Q00987;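 active = signal enhancement of 30% or more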;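 note: luminescence tracks abundance of the self-degrading MDM2-luciferase fusion protein; higher signal means inhibition of MDM2 E3 ligase activity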
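System: stable MDM2–luciferase fusion reporter cells / Input: 2000 cells seeded into each well / Schedule: 4 h settle plus 2 h compound, 37 °C / Compound: single-point 5 µM / Buffer or medium: cells held in DMEM / Benchmarks: control and blank well means / Evaluation: percent signal gain over controls, blank-subtracted / Measured by: luciferase luminescence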
Starred values were filed as active, the others as inactive; nt = no result given. Most compounds without a hit are left out; they make up all but 2.8% or so of the library.

SMILES	Measles CPE	NPY-Y1 antag	NPY-Y1 PAM-ag	NPY2 pot ag	NPY Y2 blocker	MDM2 E3 inh
O=C(CN1CCN(C(=O)C2COc3ccccc3O2)CC1)Nc1ccc(F)cc1 (stereo unspecified)	nt	nt	4	-6	nt	-8
CN(CCOC(=O)c1ccccc1)Cc1ccccc1	13	8	13	-5	3	7
Clc1ccc(-c2nnc3sc(Cc4cccs4)nn23)c(Cl)c1	68*	-4	-17	-15	3	-14
COc1ccccc1-c1ccc(SCc2ccc(C)cc2)nn1	nt	21*	-25	-22	nt	-10
CCCCCCCNc1cccc(C)c1	nt	nt	15	-5	nt	-2
CCN(Cc1ccccc1)C(c1ccncc1)c1nnnn1C(C)(C)C (stereo unspecified)	29	5	3	15	5	-16
CCOC(=O)c1cc2occc2n1CC(=O)Nc1ccc(OC)cc1OC	4	-2	6	12	0	-2
O=C(O)c1ccc2c(=O)[nH]c(CCl)nc2c1	nt	1	0	7	nt	0
COc1ccc(S(=O)(=O)Cc2ccc(C(=O)NCc3cccnc3)o2)cc1	2	2	2	8	2	-4
Cc1nc(SCC(=O)Nc2ccc3c(c2)OCO3)c(C#N)c2c1CCCC2	42*	2	-2	-19	5	-5
O=C(Nc1cccc(C(F)(F)F)c1)c1cc(-c2ccc(F)cc2)on1	2	22*	-22	-4	24*	0
O=C(Nc1nc(-c2cccs2)cs1)c1cccc(S(=O)(=O)N2CCCCC2)c1	32*	16	-13	-36	4	-8
CC(C)C(NC(=O)COc1ccccc1)C(=O)O (stereo unspecified)	44*	1	-12	-8	7	-6
O=C1c2ccccc2C(=O)N1CCCCCc1nc(-c2ccccc2)no1	14	22*	-19	-5	12	-15
CCCCCC(=O)NNC1=NCC(Cc2cccc(Cl)c2)S1 (stereo unspecified)	nt	0	12	2	nt	-8
CC(C)c1ccc(OCc2cccc(C(=O)N/N=C/c3cccnc3)c2)cc1	4	1	-14	-11	5	34*
O=C(NCCc1ccccc1)C1CCCN1S(=O)(=O)c1ccccc1 (stereo unspecified)	nt	2	-14	-10	nt	-61
O=C(O)c1ccc(S(=O)(=O)c2ccc(Sc3ccc(C(=O)O)c(C(=O)O)c3)cc2)cc1	nt	1	-6	-3	nt	-12
COc1cccc(OCC(O)CN(CCO)Cc2ccccc2)c1 (stereo unspecified)	32*	2	-12	-5	2	-11
C=CCn1c(C)cc(C(=O)COC(=O)CNC(=O)c2ccccc2)c1C	26*	-3	-15	-28	3	-89
C=CCn1c(SCC(=O)N2CCN(C(=O)c3ccco3)CC2)nc2sc(CC)cc2c1=O	13	-8	-9	-5	2	-7
CCOC(=O)c1c(C)n(C)c2ccc(OCC(O)CN3CCN(C)CC3)cc12 (stereo unspecified)	3	-3	-13	1	3	-17
O=C(COC(=O)c1cc(S(=O)(=O)N2CCOCC2)ccc1O)NCCc1ccccc1	39*	-10	-17	-2	2	-12
Cc1csc(SCC(=O)NCCc2ccc(Cl)cc2Cl)n1	10	6	-7	-6	5	nt
CC(=O)Nc1sc(N)nc1-c1ccccc1	35*	-1	-5	1	10	-13
SMILES	Measles CPE	NPY-Y1 antag	NPY-Y1 PAM-ag	NPY2 pot ag	NPY Y2 blocker	MDM2 E3 inh
Cc1ccc(C(C)C)c(OCC(O)CN2CCN(CCO)CC2)c1 (stereo unspecified)	15	-11	101*	81*	4	1
CCc1[nH]nc2c1C(c1cccnc1)C(C#N)=C(N)O2 (stereo unspecified)	3	1	5	8	2	-30
CCN(CC)C(=O)CCCC(=O)N(CC)CC	nt	2	-10	-15	nt	-3
O=[N+]([O-])c1cc(CN(CCO)CCO)ccc1O	nt	nt	2	11	nt	3
Cc1cc(C)cc(CC(Cc2nc3ccccc3[nH]2)c2nc3ccccc3[nH]2)c1 (stereo unspecified)	37*	4	-5	-9	6	-12
CCO[C@H]1OC(C(=O)NCc2ccccc2)=C[C@@H](c2ccc(C(F)(F)F)cc2)[C@@H]1CCCO	nt	-8	37*	11	nt	nt
O=C(CN1C(=O)COc2ccccc21)NCCCN1CCN(Cc2ccccc2)CC1	7	-3	-12	-6	2	-7
N=c1c2c(-c3ccccc3)c(-c3ccccc3)n(Cc3ccccc3)c2ncn1CCCn1ccnc1	4	92*	-40	17	49*	-15
CN(C)/C=N/S(=O)(=O)c1cccn1-c1ncc(C(F)(F)F)cc1Cl	nt	9	22	8	nt	-12
O=C(OCC(=O)N1CCc2ccccc21)c1cccnc1Cl	6	-2	23	-3	-1	-21
C=CCn1c(-c2ccc([N+](=O)[O-])cc2)n[nH]c1=S	38*	4	-9	-16	0	10
CCCCNC(=O)CSc1cc(=O)n(C)c2ccccc12	8	-1	7	21	4	16
CCCCNC(=O)CSc1nc2ccsc2c(=O)n1CCCC(=O)NCCc1ccc(S(N)(=O)=O)cc1	nt	-2	-5	8	nt	-9
O=C(Cc1cccs1)N/N=C/C(Br)=C/c1ccccc1	48*	4	-4	-10	0	-1
Clc1ccc(CN2C3=NCCCN3c3ccccc32)cc1Cl	nt	21*	-22	-18	nt	-19
Cc1ccc(CNC(=O)/C=C/c2ccccc2Cl)cc1	24	31*	-25	-14	12	-22
CC(C)(C)n1nnnc1C(c1ccc(Cl)cc1)N(Cc1cccnc1)Cc1ccco1 (stereo unspecified)	3	25*	-23	-14	28*	1
COc1ccc(/C=C2\SC(=S)N(CC3CCCO3)C2=O)cc1 (stereo unspecified)	nt	nt	11	10	nt	-13
